According to ChEMBL document CHEMBL1151953, “Biomimetic transformation and biological activities of Globiferin, a terpenoid benzoquinone from Cordia globifera” (J Nat Prod, 2009):
≈ marks a conversion by molar mass, not a printed value.

Experiments:
[1] = system: Plasmodium falciparum; assay: Antiplasmodial activity against multidrug-resistant Plasmodium falciparum K1; format: functional, organism-based
Method in brief: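 Parasites kept in continuous in vitro culture (Trager–Jensen method); activity assessed by a microculture radioisotope technique.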

[2] = system: Vero; assay: Cytotoxicity against african green monkey Vero cells by sulforhodamine B assay; format: cell-based; conditions: Chlorocebus sabaeus
Method in brief: (§1)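 Cell lines used were KB (human oral epidermoid carcinoma), BC (human breast cancer), NCI-H187 (human small cell lung cancer) and Vero (African green monkey kidney fibroblasts). Cytotoxicity was read colorimetrically by the Skehan method, with ellipticine as the reference substance.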

[3] = system: NCI-H187; assay: Cytotoxicity against human NCI-H187 cells by sulforhodamine B assay; format: functional, cell-based; method in brief: as §1
[4] = Cytotoxicity against human BC1 cells by sulforhodamine B assay; format: functional, cell-based; method in brief: as §1
[5] = system: KB; assay: Cytotoxicity against human KB cells by sulforhodamine B assay; format: functional, cell-based; method in brief: as §1
[6] = system: Mycobacterium tuberculosis; assay: Antimicrobial activity against Mycobacterium tuberculosis H37Ra by microplate alamar blue assay; format: functional, organism-based
[7] = system: Candida albicans; assay: Antifungal activity against Candida albicans by XTT assay; format: functional, organism-based

SMILES | IC50 [1] [µg/mL] | IC50 [2] [µg/mL] | IC50 [3] [µg/mL] | IC50 [4] [µg/mL] | IC50 [5] [µg/mL] | MIC [6] [µg/mL] | IC50 [7] [µg/mL] | IC50 [6] [µg/mL]
C=C[C@]1(C)Cc2c(OC(=O)c3ccccc3)ccc(OC(=O)c3ccccc3)c2C[C@@H]1C(=C)C | > 20 | > 50 | > 20 | > 20 | > 20 | 200 (≈ 442 µM) | > 20 | 
C=C[C@]1(C)Cc2c(OC(C)=O)ccc(OC(C)=O)c2C[C@@H]1C(=C)C | 0.4 (≈ 1.22 µM) | 7.3 (≈ 22.2 µM) | 5.1 (≈ 15.5 µM) | 9.2 (≈ 28 µM) | 8.5 (≈ 25.9 µM) | 25 (≈ 76.1 µM) | > 20 | 
C/C(C=O)=C\CC/C(C)=C/Cc1cc(O)ccc1O [ALLIODORIN] | 3.1 (≈ 11.9 µM) | 14.1 (≈ 54.2 µM) | 2.2 (≈ 8.45 µM) | 10.3 (≈ 39.6 µM) | 12 (≈ 46.1 µM) | 12.5 (≈ 48 µM) | > 20 | 
C[C@@H]1[C@H](O)[C@@H](C)/C=C/C=C/C=C/C=C/C=C/C=C/C=C/[C@H](O[C@@H]2O[C@H](C)[C@@H](O)[C@H](N)[C@@H]2O)C[C@@H]2O[C@](O)(C[C@@H](O)C[C@@H](O)[C@H](O)CC[C@@H](O)C[C@@H](O)CC(=O)O[C@H]1C)C[C@H](O)[C@H]2C(=O)O [AMPHOTERICIN B] |  |  |  |  |  |  | 0.08 (≈ 0.0866 µM) | 
C[C@H]1[C@@H](O)O[C@@H]2O[C@@]3(C)CC[C@H]4[C@H](C)CC[C@@H]1[C@@]24OO3 [ARTENIMOL] | 0.0012 (≈ 0.00422 µM) |  |  |  |  |  |  | 
C=C1CCC[C@@]2(C)CC3=C(C[C@@H]12)C(=O)C=CC3=O [CORDIACHROME B] | 1.5 (≈ 6.19 µM) | 1.7 (≈ 7.02 µM) | 0.4 (≈ 1.65 µM) | 6.4 (≈ 26.4 µM) | 6 (≈ 24.8 µM) | 12.5 (≈ 51.6 µM) | 7.7 (≈ 31.8 µM) | 
CC(C)=CCCC1(C)C=Cc2cc(O)ccc2O1 (stereo not drawn) [CORDIACHROMENE A] | > 20 | > 50 | > 20 | > 20 | > 20 | 12.5 (≈ 51.2 µM) | 11.2 (≈ 45.8 µM) | 
C=C[C@@]1(C)CC2=C(C[C@H]1C(=C)C)C(=O)C=CC2=O [Cordiachrome C] | 0.2 (≈ 0.825 µM) | 1.4 (≈ 5.78 µM) | 0.2 (≈ 0.825 µM) | 1.8 (≈ 7.43 µM) | 1.5 (≈ 6.19 µM) | 1.5 (≈ 6.19 µM) | 4.6 (≈ 19 µM) | 
C/C(C=O)=C\CCC1(C)C=Cc2cc(O)ccc2O1 (stereo not drawn) [ELAEAGIN] | 3.6 (≈ 13.9 µM) | 20 (≈ 77.4 µM) | 6.1 (≈ 23.6 µM) | > 20 | > 20 | 12.5 (≈ 48.4 µM) | > 20 | 
Cc1c2ccncc2c(C)c2c1[nH]c1ccccc12 [ELLIPTECINE] |  |  | 0.3 (≈ 1.22 µM) | 0.2 (≈ 0.812 µM) |  |  |  | 
C/C1=C/CC/C(C)=C/CC2=C(C1)C(=O)C=CC2=O [GLOBIFERIN] | 2.1 (≈ 8.67 µM) | > 50 | 0.5 (≈ 2.06 µM) | > 20 | > 20 | 6.2 (≈ 25.6 µM) | > 20 | 
NNC(=O)c1ccncc1 [ISONIAZID] |  |  |  |  |  |  |  | 0.05 (≈ 0.365 µM)
NC[C@H]1O[C@H](O[C@H]2[C@H](O)[C@@H](O[C@H]3O[C@H](CO)[C@@H](O)[C@H](N)[C@H]3O)[C@H](N)C[C@@H]2N)[C@H](O)[C@@H](O)[C@@H]1O [KANAMYCIN] |  |  |  |  |  |  |  | 2.5 (≈ 5.16 µM)
CO[C@H]1/C=C/O[C@@]2(C)Oc3c(C)c(O)c4c(O)c(c(/C=N/N5CCN(C)CC5)c(O)c4c3C2=O)NC(=O)/C(C)=C\C=C\[C@H](C)[C@H](O)[C@@H](C)[C@@H](O)[C@@H](C)[C@H](OC(C)=O)[C@@H]1C [RIFAMPIN] |  |  |  |  |  |  |  | 0.0047 (≈ 0.00571 µM)
